Source: ChEMBL document CHEMBL3351274, “Sensitization of tumor necrosis factor-related apoptosis-inducing ligand (TRAIL)-resistant primary prostate cancer cells by isoegomaketone from Perilla frutescens” (J Nat Prod, 2014)
Active and inactive are the calls of the source. The calls are words filed in the database; no cut-off is given here.

How the values were obtained:
[1] = Sensitization of TRAIL-induced apoptosis in human RC-58T/h/SA#4 cells assessed as cytochrome C level in cytosol at 20 uM after 24 hrs by immunoblotting analysis relative to untreated control; format: functional
Procedure, shortened: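 Cells given 20 μM compound and/or 100 ng/mL TRAIL for 24 h. Mitochondrial and cytosolic fractions prepared with a mitochondria isolation kit. Fractions resolved by 12% SDS-PAGE at 10 μg/lane and immunoblotted with anti-cytochrome c or anti-AIF overnight at 4 °C, then HRP secondary and ECL detection.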

[2] = Induction of apoptosis in human RC-58T/h/SA#4 cells assessed as DR5 expression at 20 uM after 12 hrs by immunoblotting analysis relative to untreated control; format: functional
[3] = Induction of apoptosis in human RC-58T/h/SA#4 cells assessed as p53 expression at 20 uM after 18 hrs by immunoblotting analysis relative to untreated control; format: functional
Procedure, shortened: (§1)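 RC-58T/h/SA#4 cells seeded at 5 × 10^4 cells/mL and cultured 24 h, then given compound across a concentration series or at fixed dose over a time course. Lysates were quantified by BCA. 10 μg protein/lane run on 12% SDS-PAGE and transferred to nitrocellulose. Blots probed for p53, CHOP and β-actin with HRP secondary and ECL.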

[4] = Induction of apoptosis in human RC-58T/h/SA#4 cells assessed as CHOP expression at 20 uM after 24 hrs by immunoblotting analysis relative to untreated control; format: functional; procedure, shortened: as §1
[5] = Induction of apoptosis in human RC-58T/h/SA#4 cells assessed as p53 expression at 2.5 uM after 24 hrs by immunoblotting analysis relative to untreated control; format: functional; procedure, shortened: as §1
[6] = Induction of apoptosis in human RC-58T/h/SA#4 cells assessed as DR4 expression at 20 uM after 24 hrs by immunoblotting analysis relative to untreated control; format: functional
Homo sapiens [7] = species on record: Homo sapiens; assay: Induction of apoptosis in human RC-58T/h/SA#4 cells assessed as p53 expression after 3 to 24 hrs by immunoblotting analysis relative to untreated control; format: functional, cell-based; procedure, shortened: as §1
[8] = Induction of apoptosis in human RC-58T/h/SA#4 cells assessed as procaspase-9 activation at 20 uM after 24 hrs by immunoblotting analysis relative to untreated control; format: functional
Procedure, shortened: (§2)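 Cells seeded at 5 × 10^4 cells/mL and cultured 24 h, then given 20 μM compound and/or 100 ng/mL TRAIL for 24 h. Whole-cell lysate made in Tris/NaCl/EDTA/NaF/pyrophosphate/PMSF/aprotinin buffer, 30 min on ice, protein measured by BCA. 12% SDS-PAGE at 10 μg/lane, nitrocellulose blot, primary antibodies (caspase-3, -8, -9, Bax, Bcl-2, PARP) overnight at 4 °C, HRP secondary, ECL.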

[9] = Induction of apoptosis in human RC-58T/h/SA#4 cells assessed as DR4 expression at 10 uM after 24 hrs by immunoblotting analysis relative to untreated control; format: functional
[10] = Sensitization of TRAIL-induced apoptosis in human RC-58T/h/SA#4 cells assessed as procaspase-3 activation at 20 uM after 24 hrs by immunoblotting analysis relative to untreated control; format: functional; procedure, shortened: as §2
[11] = Induction of apoptosis in human RC-58T/h/SA#4 cells assessed as accumulation at Sub-G1 phase at 20 uM after 24 hrs by annexin-V/propidium iodide staining-based flow cytometry (reference value: 4.8%); format: functional
[12] = Induction of apoptosis in human RC-58T/h/SA#4 cells assessed as DR5 expression at 20 uM after 18 hrs by immunoblotting analysis relative to untreated control; format: functional
[13] = Induction of apoptosis in human RC-58T/h/SA#4 cells assessed as procaspase-3 activation at 20 uM after 24 hrs by immunoblotting analysis relative to untreated control; format: functional; procedure, shortened: as §2
Homo sapiens [14] = species on record: Homo sapiens; assay: Induction of apoptosis in human RC-58T/h/SA#4 cells assessed as CHOP expression after 3 to 24 hrs by immunoblotting analysis relative to untreated control; format: functional, cell-based; procedure, shortened: as §1
Homo sapiens [15] = species on record: Homo sapiens; assay: Sensitization of TRAIL-induced apoptosis in human RC-58T/h/SA#4 cells at 20 uM after 24 hrs by annexin-V/propidium iodide staining-based flow cytometry relative to control; format: functional, cell-based
Procedure, shortened: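 RC-58T/h/SA#4 cells seeded at 1 × 10^5 cells/mL in 6-well plates and given 20 μM compound and/or 100 ng/mL TRAIL for 24 h. Cells washed in ice-cold PBS, labelled with annexin V Alexa Fluor 488 for 30 min at 4 °C in the dark, then with PI. Annexin V-positive fraction counted by flow cytometry; three independent experiments, means ± SD, Student's t-test.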

[16] = Induction of apoptosis in human RC-58T/h/SA#4 cells assessed as p53 expression at 40 uM after 24 hrs by immunoblotting analysis relative to untreated control; format: functional
Procedure, shortened: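 RC-58T/h/SA#4 cells (DMEM, 10% FBS, 37 °C, 5% CO2) exposed to the compound over a concentration range or time course. Lysates run on 12% SDS-PAGE at 10 μg protein/lane, transferred to nitrocellulose and blocked with BSA. Blots probed overnight at 4 °C with anti-p53, then HRP secondary antibody, ECL detection; β-actin as loading control.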

[17] = Induction of apoptosis in human RC-58T/h/SA#4 cells assessed as Bcl-2 activation at 20 uM after 24 hrs by immunoblotting analysis relative to untreated control; format: functional
Procedure, shortened: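 Cells grown in DMEM/10% FBS at 37 °C, 5% CO2, then treated 24 h with compound (20 μM) with or without TRAIL (100 ng/mL). Whole lysates were used for Bax and Bcl-2. Cytosolic and mitochondrial fractions were prepared with a mitochondria isolation kit for AIF and cytochrome c. Blotting used 10 μg protein/lane, 12% SDS-PAGE, nitrocellulose, overnight primary antibody at 4 °C and ECL detection.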

[18] = Induction of apoptosis in human RC-58T/h/SA#4 cells assessed as DR4 expression at 20 uM after 18 hrs by immunoblotting analysis relative to untreated control; format: functional
[19] = Sensitization of TRAIL-induced apoptosis in human RC-58T/h/SA#4 cells assessed as PARP cleavage at 20 uM after 24 hrs by immunoblotting analysis in presence of Dr5 Fc chimera relative to untreated control; format: functional
Procedure, shortened: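 Cells pretreated 2 h with 100 ng/mL DR5 Fc chimera, then given 20 μM compound and/or 100 ng/mL TRAIL for 24 h. Total lysates immunoblotted (12% SDS-PAGE, nitrocellulose) for caspase-3, -8, -9 and PARP cleavage, with HRP secondary and ECL detection.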

Homo sapiens [20] = species on record: Homo sapiens; assay: Induction of apoptosis in human RC-58T/h/SA#4 cells assessed as p53 expression at 2.5 to 40 uM by immunoblotting analysis relative to untreated control; format: functional, cell-based; settings: TDE = time-dependent effect; procedure, shortened: as §1
[21] = Induction of apoptosis in human RC-58T/h/SA#4 cells assessed as CHOP expression at 5 uM after 24 hrs by immunoblotting analysis relative to untreated control; format: functional; procedure, shortened: as §1
[22] = Induction of apoptosis in human RC-58T/h/SA#4 cells assessed as DR4 expression at 40 uM after 24 hrs by immunoblotting analysis relative to untreated control; format: functional

Work on `CC(C)/C=C/C(=O)c1ccoc1` yielded a Ratio [1] of 1.2, a Ratio [2] of 1.3 and a Ratio [3] of 2.2. It also gave a Ratio [4] of 1.8, a Ratio [5] of 1.2 and a Ratio [6] of 1. For the same compound, the Activity (Homo sapiens [7]) was “Dose-dependent effect”, the Ratio [8] was 0.8 and the Ratio [9] was 1. For the same compound, the Ratio [10] was 0.4, the Activity [11] was 10.1% and the Ratio [12] was 1.5. The Ratio [13] was 1, the Activity (Homo sapiens [14]) was “Dose-dependent effect” and the Activity (Homo sapiens [15]) was “Active”. It also gave a Ratio [16] of 2.4, a Ratio [17] of 0.7 and a Ratio [18] of 1.1. For the same compound, the Ratio [19] was 1, the Activity (Homo sapiens [20]) was “tde” and the Ratio [21] was 1.3. The Ratio [22] was 1.1.
